Tests used:
[1] = molecular target: Amyloid-beta precursor protein (Homo sapiens, UniProt P05067); assay: Inhibition of amyloid beta 40 peptide (unknown origin) aggregation incubated for 2 hr by ThT fluorescence based spectrofluorimetric analysis
How it was run: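 Aβ40 peptide aggregation enhanced with 2% HFIP; thioflavin T fluorescence read-out; run in triplicate.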

Cholinesterase [2] = molecular target: Cholinesterase (Equus caballus, UniProt P81908); assay: Inhibition of equine serum BChE using butyrylthiocholine iodide as substrate preincubated for 20 mins followed by substrate addition by DTNB reagent based Ellman's method; format: cell-free
Cholinesterase [3] = molecular target: Cholinesterase (Homo sapiens, UniProt P06276); assay: Inhibition of human recombinant BChE using acetylthiocholine iodide as substrate preincubated for 20 mins followed by substrate addition by DTNB reagent based Ellman's method
How it was run: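 Human BChE was assayed by the Ellman spectrophotometric method. IC50 values are means of three independent experiments, each run in triplicate.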

Acetylcholinesterase [4] = molecular target: Acetylcholinesterase (Electrophorus electricus, UniProt O42275); assay: Inhibition of electric eel AChE using acetylthiocholine iodide as substrate preincubated for 20 mins followed by substrate addition by DTNB reagent based Ellman's method
[5] = molecular target: T1, Microtubule-associated protein tau (Homo sapiens, UniProt P10636); assay: Inhibition of tau (unknown origin) aggregation expressed in Escherichia coli BL21 (DE3)
How it was run: (§1)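 E. coli BL21(DE3) carrying pTARA (T7 RNA polymerase under PBAD) and pRKT42 (four-repeat tau) grown at 37 °C in M9 with 0.5% glucose, antibiotics and 250 μM ThS to OD600 0.6. […] ThS fluorescence ex 430/em 485 nm, normalized to tau-expressing cells (100%) and non-expressing cells (0%); OD600 checked for growth.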

Acetylcholinesterase [6] = molecular target: Acetylcholinesterase (Homo sapiens, UniProt P22303); assay: Inhibition of human recombinant AChE using acetylthiocholine iodide as substrate preincubated for 20 mins followed by substrate addition by DTNB reagent based Ellman's method
[7] = Cytotoxicity against mouse brain Primary embryonic cortical cell assessed as cell death at 30 uM incubated for 2 hrs by propidium iodide dye based spectrofluorometric analysis relative to control; format: toxicity
How it was run: (§2)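 Primary cortical cultures from E16.5 mouse embryo brains, trypsinized, plated on poly-D-lysine, grown in Neurobasal with glutamine, glucose, 5% horse serum and B27; compounds added at 4 DIV. Propidium iodide 30 μM; baseline F1 read 1 h after PI; ex 530/em 645 nm. Fmax after digitonin permeabilization. % death = 100×(Fn−F1)/(Fmax−F1); mean of three independent experiments.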

[8] = Cytotoxicity against mouse brain Primary embryonic cortical cell assessed as cell death at 5 uM incubated for 24 hrs by propidium iodide dye based spectrofluorometric analysis relative to control; format: toxicity; how it was run: as §2
[9] = Cytotoxicity against mouse brain Primary embryonic cortical cell assessed as cell death at 2.5 uM incubated for 4 hrs by propidium iodide dye based spectrofluorometric analysis relative to control; format: toxicity; how it was run: as §2
[10] = Cytotoxicity against mouse brain Primary embryonic cortical cell assessed as cell death at 30 uM incubated for 6 hrs by propidium iodide dye based spectrofluorometric analysis relative to control; format: toxicity; how it was run: as §2
[11] = Cytotoxicity against mouse brain Primary embryonic cortical cell assessed as cell death at 10 uM incubated for 3 hrs by propidium iodide dye based spectrofluorometric analysis relative to control; format: toxicity; how it was run: as §2
[12] = Cytotoxicity against mouse brain Primary embryonic cortical cell assessed as cell death at 2.5 uM incubated for 6 hrs by propidium iodide dye based spectrofluorometric analysis relative to control; format: toxicity; how it was run: as §2
[13] = Cytotoxicity against mouse brain Primary embryonic cortical cell assessed as cell death at 30 uM incubated for 3 hrs by propidium iodide dye based spectrofluorometric analysis relative to control; format: toxicity; how it was run: as §2
[14] = Cytotoxicity against mouse brain Primary embryonic cortical cell assessed as cell death at 2.5 uM incubated for 72 hrs by propidium iodide dye based spectrofluorometric analysis relative to control; format: toxicity; how it was run: as §2
[15] = Cytotoxicity against mouse brain Primary embryonic cortical cell assessed as cell death at 2.5 uM incubated for 1 hr by propidium iodide dye based spectrofluorometric analysis relative to control; format: toxicity; how it was run: as §2
[16] = Cytotoxicity against mouse brain Primary embryonic cortical cell assessed as cell death at 10 uM incubated for 6 hrs by propidium iodide dye based spectrofluorometric analysis relative to control; format: toxicity; how it was run: as §2
[17] = Cytotoxicity against mouse brain Primary embryonic cortical cell assessed as cell death at 10 uM incubated for 72 hrs by propidium iodide dye based spectrofluorometric analysis relative to control; format: toxicity; how it was run: as §2
[18] = Cytotoxicity against mouse brain Primary embryonic cortical cell assessed as cell death at 30 uM incubated for 24 hrs by propidium iodide dye based spectrofluorometric analysis relative to control; format: toxicity; how it was run: as §2
[19] = Cytotoxicity against mouse brain Primary embryonic cortical cell assessed as cell death at 2.5 uM incubated for 48 hrs by propidium iodide dye based spectrofluorometric analysis relative to control; format: toxicity; how it was run: as §2
[20] = Cytotoxicity against mouse brain Primary embryonic cortical cell assessed as cell death at 5 uM incubated for 72 hrs by propidium iodide dye based spectrofluorometric analysis relative to control; format: toxicity; how it was run: as §2
[21] = Cytotoxicity against mouse brain Primary embryonic cortical cell assessed as cell death at 30 uM incubated for 72 hrs by propidium iodide dye based spectrofluorometric analysis relative to control; format: toxicity; how it was run: as §2
[22] = Cytotoxicity against mouse brain Primary embryonic cortical cell assessed as cell death at 10 uM incubated for 5 hrs by propidium iodide dye based spectrofluorometric analysis relative to control; format: toxicity; how it was run: as §2
[23] = Cytotoxicity against mouse brain Primary embryonic cortical cell assessed as cell death at 30 uM incubated for 1 hr by propidium iodide dye based spectrofluorometric analysis relative to control; format: toxicity; how it was run: as §2
[24] = Cytotoxicity against mouse brain Primary embryonic cortical cell assessed as cell death at 2.5 uM incubated for 24 hrs by propidium iodide dye based spectrofluorometric analysis relative to control; format: toxicity; how it was run: as §2
[25] = Cytotoxicity against mouse brain Primary embryonic cortical cell assessed as cell death at 2.5 uM incubated for 2 hrs by propidium iodide dye based spectrofluorometric analysis relative to control; format: toxicity; how it was run: as §2
[26] = Cytotoxicity against mouse brain Primary embryonic cortical cell assessed as cell death at 30 uM incubated for 4 hrs by propidium iodide dye based spectrofluorometric analysis relative to control; format: toxicity; how it was run: as §2
[27] = Cytotoxicity against mouse brain Primary embryonic cortical cell assessed as cell death at 5 uM incubated for 2 hrs by propidium iodide dye based spectrofluorometric analysis relative to control; format: toxicity; how it was run: as §2
[28] = Cytotoxicity against mouse brain Primary embryonic cortical cell assessed as cell death at 5 uM incubated for 4 hrs by propidium iodide dye based spectrofluorometric analysis relative to control; format: toxicity; how it was run: as §2
[29] = Cytotoxicity against mouse brain Primary embryonic cortical cell assessed as cell death at 30 uM incubated for 5 hrs by propidium iodide dye based spectrofluorometric analysis relative to control; format: toxicity; how it was run: as §2
[30] = Cytotoxicity against mouse brain Primary embryonic cortical cell assessed as cell death at 10 uM incubated for 24 hrs by propidium iodide dye based spectrofluorometric analysis relative to control; format: toxicity; how it was run: as §2
[31] = Cytotoxicity against mouse brain Primary embryonic cortical cell assessed as cell death at 5 uM incubated for 1 hr by propidium iodide dye based spectrofluorometric analysis relative to control; format: toxicity; how it was run: as §2
[32] = Cytotoxicity against mouse brain Primary embryonic cortical cell assessed as cell death at 10 uM incubated for 2 hrs by propidium iodide dye based spectrofluorometric analysis relative to control; format: toxicity; how it was run: as §2
[33] = Cytotoxicity against mouse brain Primary embryonic cortical cell assessed as cell death at 5 uM incubated for 48 hrs by propidium iodide dye based spectrofluorometric analysis relative to control; format: toxicity; how it was run: as §2
[34] = Cytotoxicity against mouse brain Primary embryonic cortical cell assessed as cell death at 5 uM incubated for 5 hrs by propidium iodide dye based spectrofluorometric analysis relative to control; format: toxicity; how it was run: as §2
[35] = Cytotoxicity against mouse brain Primary embryonic cortical cell assessed as cell death at 30 uM incubated for 48 hrs by propidium iodide dye based spectrofluorometric analysis relative to control; format: toxicity; how it was run: as §2
[36] = Cytotoxicity against mouse brain Primary embryonic cortical cell assessed as cell death at 5 uM incubated for 6 hrs by propidium iodide dye based spectrofluorometric analysis relative to control; format: toxicity; how it was run: as §2
[37] = Cytotoxicity against mouse brain Primary embryonic cortical cell assessed as cell death at 2.5 uM incubated for 3 hrs by propidium iodide dye based spectrofluorometric analysis relative to control; format: toxicity; how it was run: as §2
[38] = Cytotoxicity against mouse brain Primary embryonic cortical cell assessed as cell death at 10 uM incubated for 48 hrs by propidium iodide dye based spectrofluorometric analysis relative to control; format: toxicity; how it was run: as §2
[39] = Cytotoxicity against mouse brain Primary embryonic cortical cell assessed as cell death at 10 uM incubated for 4 hrs by propidium iodide dye based spectrofluorometric analysis relative to control; format: toxicity; how it was run: as §2
[40] = Cytotoxicity against mouse brain Primary embryonic cortical cell assessed as cell death at 2.5 uM incubated for 5 hrs by propidium iodide dye based spectrofluorometric analysis relative to control; format: toxicity; how it was run: as §2
[41] = Cytotoxicity against mouse brain Primary embryonic cortical cell assessed as cell death at 10 uM incubated for 1 hr by propidium iodide dye based spectrofluorometric analysis relative to control; format: toxicity; how it was run: as §2
[42] = Cytotoxicity against mouse brain Primary embryonic cortical cell assessed as cell death at 5 uM incubated for 3 hrs by propidium iodide dye based spectrofluorometric analysis relative to control; format: toxicity; how it was run: as §2
[43] = molecular target: T1, Microtubule-associated protein tau; assay: Inhibition of tau (unknown origin) aggregation expressed in Escherichia coli BL21 (DE3) at 10 uM relative to control; how it was run: as §1

Cholinesterase (Homo sapiens, UniProt P06276), sequence (P06276 whole entry): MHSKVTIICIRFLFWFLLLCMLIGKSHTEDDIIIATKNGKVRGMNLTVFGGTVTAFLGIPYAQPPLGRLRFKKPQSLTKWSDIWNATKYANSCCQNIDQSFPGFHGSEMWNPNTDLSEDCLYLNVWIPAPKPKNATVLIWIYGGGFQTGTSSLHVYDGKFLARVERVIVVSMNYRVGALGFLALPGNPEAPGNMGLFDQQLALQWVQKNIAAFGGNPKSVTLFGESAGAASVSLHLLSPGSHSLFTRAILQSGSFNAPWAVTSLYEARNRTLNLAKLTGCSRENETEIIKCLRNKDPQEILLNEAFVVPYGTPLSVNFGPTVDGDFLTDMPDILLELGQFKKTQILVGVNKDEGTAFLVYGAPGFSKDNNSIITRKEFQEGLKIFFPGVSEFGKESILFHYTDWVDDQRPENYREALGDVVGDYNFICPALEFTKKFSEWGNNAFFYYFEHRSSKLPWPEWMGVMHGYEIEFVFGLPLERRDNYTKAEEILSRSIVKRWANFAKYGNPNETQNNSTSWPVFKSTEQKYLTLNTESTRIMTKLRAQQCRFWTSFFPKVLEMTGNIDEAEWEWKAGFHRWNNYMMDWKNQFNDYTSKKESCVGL
Acetylcholinesterase (Homo sapiens, UniProt P22303), sequence (P22303 whole entry): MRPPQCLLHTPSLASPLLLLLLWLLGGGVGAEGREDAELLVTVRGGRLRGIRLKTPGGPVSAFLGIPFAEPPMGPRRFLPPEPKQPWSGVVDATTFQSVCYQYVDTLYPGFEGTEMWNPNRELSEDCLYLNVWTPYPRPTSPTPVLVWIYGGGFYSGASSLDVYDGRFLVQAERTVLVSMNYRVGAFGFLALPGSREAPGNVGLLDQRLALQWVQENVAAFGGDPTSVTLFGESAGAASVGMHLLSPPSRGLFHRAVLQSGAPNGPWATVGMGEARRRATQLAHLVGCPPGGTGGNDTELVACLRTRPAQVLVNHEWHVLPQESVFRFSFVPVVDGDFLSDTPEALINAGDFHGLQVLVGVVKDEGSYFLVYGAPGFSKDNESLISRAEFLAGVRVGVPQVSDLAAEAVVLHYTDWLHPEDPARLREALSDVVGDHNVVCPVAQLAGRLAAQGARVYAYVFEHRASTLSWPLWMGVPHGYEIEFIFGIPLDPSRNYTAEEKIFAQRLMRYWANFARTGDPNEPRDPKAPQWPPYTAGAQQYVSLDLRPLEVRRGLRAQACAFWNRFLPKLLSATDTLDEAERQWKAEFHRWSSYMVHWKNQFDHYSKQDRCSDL
Acetylcholinesterase (Electrophorus electricus, UniProt O42275), sequence (O42275 whole entry): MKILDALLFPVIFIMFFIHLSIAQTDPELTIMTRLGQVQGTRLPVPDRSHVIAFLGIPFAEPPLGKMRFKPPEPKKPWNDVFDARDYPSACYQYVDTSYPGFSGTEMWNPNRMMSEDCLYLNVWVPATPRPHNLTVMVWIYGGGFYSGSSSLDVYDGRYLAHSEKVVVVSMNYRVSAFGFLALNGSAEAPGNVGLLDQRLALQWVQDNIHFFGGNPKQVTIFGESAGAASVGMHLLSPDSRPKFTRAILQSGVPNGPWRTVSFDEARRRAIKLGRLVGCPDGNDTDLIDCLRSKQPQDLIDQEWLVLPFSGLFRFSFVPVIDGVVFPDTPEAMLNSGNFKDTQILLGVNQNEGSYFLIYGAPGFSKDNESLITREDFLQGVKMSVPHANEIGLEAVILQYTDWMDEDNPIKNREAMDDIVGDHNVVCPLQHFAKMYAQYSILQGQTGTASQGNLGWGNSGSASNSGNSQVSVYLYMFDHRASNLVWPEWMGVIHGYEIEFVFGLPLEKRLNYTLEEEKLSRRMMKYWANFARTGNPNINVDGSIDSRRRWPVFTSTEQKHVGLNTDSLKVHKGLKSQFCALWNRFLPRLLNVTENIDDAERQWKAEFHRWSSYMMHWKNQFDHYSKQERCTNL
T1 sequence (P10636 whole entry): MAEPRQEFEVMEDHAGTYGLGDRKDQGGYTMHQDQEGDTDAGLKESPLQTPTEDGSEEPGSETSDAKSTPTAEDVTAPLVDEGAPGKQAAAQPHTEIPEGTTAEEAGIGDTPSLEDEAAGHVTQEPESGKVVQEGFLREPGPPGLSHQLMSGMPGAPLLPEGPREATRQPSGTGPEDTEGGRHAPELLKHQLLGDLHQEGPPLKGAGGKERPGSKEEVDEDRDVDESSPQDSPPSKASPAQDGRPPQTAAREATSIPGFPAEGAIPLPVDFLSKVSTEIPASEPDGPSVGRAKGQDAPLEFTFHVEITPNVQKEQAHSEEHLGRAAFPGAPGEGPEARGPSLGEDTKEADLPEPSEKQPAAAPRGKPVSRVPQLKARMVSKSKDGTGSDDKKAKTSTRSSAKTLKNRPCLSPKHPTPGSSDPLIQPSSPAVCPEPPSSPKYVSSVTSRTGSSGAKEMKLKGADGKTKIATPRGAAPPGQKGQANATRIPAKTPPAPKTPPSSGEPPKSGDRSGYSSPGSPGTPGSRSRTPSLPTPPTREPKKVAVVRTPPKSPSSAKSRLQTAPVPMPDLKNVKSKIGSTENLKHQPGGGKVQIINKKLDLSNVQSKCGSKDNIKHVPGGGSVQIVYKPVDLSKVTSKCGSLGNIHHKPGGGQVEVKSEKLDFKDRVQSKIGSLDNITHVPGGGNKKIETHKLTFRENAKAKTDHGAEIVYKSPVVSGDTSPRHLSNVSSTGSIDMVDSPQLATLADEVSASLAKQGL
Cholinesterase (Equus caballus, UniProt P81908), sequence (P81908 whole entry): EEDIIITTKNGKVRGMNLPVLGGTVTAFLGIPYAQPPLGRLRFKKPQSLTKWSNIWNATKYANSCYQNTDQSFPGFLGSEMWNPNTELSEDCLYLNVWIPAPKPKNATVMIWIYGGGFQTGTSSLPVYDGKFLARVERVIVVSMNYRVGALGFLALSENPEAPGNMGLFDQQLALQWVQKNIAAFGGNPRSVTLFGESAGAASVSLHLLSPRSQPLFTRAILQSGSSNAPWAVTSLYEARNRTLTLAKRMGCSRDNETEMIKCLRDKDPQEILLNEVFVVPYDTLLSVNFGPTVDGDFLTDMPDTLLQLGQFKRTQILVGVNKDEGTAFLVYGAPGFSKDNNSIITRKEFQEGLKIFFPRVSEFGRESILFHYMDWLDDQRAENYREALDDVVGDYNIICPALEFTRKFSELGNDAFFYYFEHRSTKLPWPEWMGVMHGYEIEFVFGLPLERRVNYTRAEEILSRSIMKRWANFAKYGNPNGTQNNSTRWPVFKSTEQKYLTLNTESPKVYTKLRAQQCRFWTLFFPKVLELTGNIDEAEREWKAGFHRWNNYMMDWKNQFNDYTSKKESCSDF
Amyloid-beta precursor protein, sequence (P05067 whole entry): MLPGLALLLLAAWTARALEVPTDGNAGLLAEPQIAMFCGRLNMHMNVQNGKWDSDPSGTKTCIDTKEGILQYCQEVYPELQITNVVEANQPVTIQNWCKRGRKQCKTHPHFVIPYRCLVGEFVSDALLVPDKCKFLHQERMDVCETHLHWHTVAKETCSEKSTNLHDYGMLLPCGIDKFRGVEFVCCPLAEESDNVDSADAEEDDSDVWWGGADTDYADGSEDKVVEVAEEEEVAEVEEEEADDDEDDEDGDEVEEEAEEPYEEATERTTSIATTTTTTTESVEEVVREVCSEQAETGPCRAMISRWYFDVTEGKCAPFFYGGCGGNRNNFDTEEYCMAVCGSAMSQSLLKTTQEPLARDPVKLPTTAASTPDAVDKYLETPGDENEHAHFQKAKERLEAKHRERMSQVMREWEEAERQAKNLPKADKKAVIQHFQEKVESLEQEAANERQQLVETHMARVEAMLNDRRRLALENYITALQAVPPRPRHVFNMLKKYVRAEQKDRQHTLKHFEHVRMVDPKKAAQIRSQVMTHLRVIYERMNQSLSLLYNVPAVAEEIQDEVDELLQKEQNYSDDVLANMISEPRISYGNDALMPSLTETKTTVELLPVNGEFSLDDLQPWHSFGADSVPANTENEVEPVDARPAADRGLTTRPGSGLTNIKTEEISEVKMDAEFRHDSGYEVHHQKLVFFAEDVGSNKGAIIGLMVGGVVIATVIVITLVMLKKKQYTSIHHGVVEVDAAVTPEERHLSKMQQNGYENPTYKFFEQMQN

## COc1ccc2sc3c([N+](=O)[O-])ccc(NCCC[C@@H]4CCCN5CCCC[C@H]45)c3c(=O)c2c1
[1]
  IC50: 7.9 µM
Cholinesterase [2]
  IC50: 2 µM
Cholinesterase [3]
  IC50: 7.31 µM
Acetylcholinesterase [4]
  IC50: 0.12 µM
[5]
  IC50: 3 µM
Acetylcholinesterase [6]
  IC50: 1.75 µM

## COc1ccc2sc3c(C)ccc(NCC[C@@H]4CCCN5CCCC[C@H]45)c3c(=O)c2c1
[1]
  IC50: 2.4 µM
Cholinesterase [2]
  IC50: 0.14 µM
Cholinesterase [3]
  IC50: 0.71 µM
Acetylcholinesterase [4]
  IC50: 5.1 µM
[5]
  IC50: 14 µM
Acetylcholinesterase [6]
  IC50: 3.59 µM

## CCCN(SC[C@H]1CCCN2CCCC[C@H]12)C1=C(Cl)C(=O)c2ccccc2C1=O
[1]
  IC50: 61 µM

## O=c1c2ccccc2sc2c([N+](=O)[O-])ccc(NC[C@@H]3CCCN4CCCC[C@H]34)c12
[1]
  IC50: 20 µM
[5]
  IC50: 15 µM

## COc1ccc2sc3c(C)ccc(NCCC[C@@H]4CCCN5CCCC[C@H]45)c3c(=O)c2c1
[7]
  Activity: 5.7%
[8]
  Activity: 17.8%
[9]
  Activity: 2.2%
[10]
  Activity: 10.7%
[1]
  IC50: 2.5 µM
[11]
  Activity: 4.9%
[12]
  Activity: 2%
[13]
  Activity: 7.1%
[14]
  Activity: 33.6%
[15]
  Activity: -0.1%
[16]
  Activity: 4%
[17]
  Activity: 42.1%
[18]
  Activity: 48.6%
[19]
  Activity: 18.4%
[20]
  Activity: 37.6%
[21]
  Activity: 54.3%
[22]
  Activity: 6.1%
[23]
  Activity: 3.8%
[24]
  Activity: 8.9%
[25]
  Activity: 1.6%
[26]
  Activity: 9.5%
[27]
  Activity: 3.4%
[28]
  Activity: 3.3%
[29]
  Activity: 9.3%
[30]
  Activity: 19.6%
[31]
  Activity: 1%
[32]
  Activity: 5.8%
[33]
  Activity: 27.8%
[34]
  Activity: 4.4%
[35]
  Activity: 52.4%
[36]
  Activity: 5.7%
[37]
  Activity: 1.8%
[38]
  Activity: 27.4%
[39]
  Activity: 5.3%
[5]
  IC50: 5.9 µM
[40]
  Activity: 1.9%
[41]
  Activity: 4.2%
[42]
  Activity: 1.8%

## CCN(CC)CCCNc1ccc([N+](=O)[O-])c2sc3ccc(OC)cc3c(=O)c12
[1]
  IC50: 17 µM
[5]
  IC50: 4.8 µM

## Nc1ccc(NCCC[C@@H]2CCCN3CCCC[C@H]23)c2c(=O)c3ccccc3sc12
[1]
  IC50: 1.3 µM
[43]
  inhibition: 26%

## Cc1ccc(NCCC[C@@H]2CCCN3CCCC[C@H]23)c2c(=O)c3ccccc3oc12
[1]
  IC50: 13 µM
Cholinesterase [2]
  IC50: 0.37 µM
Cholinesterase [3]
  IC50: 0.3 µM
Acetylcholinesterase [4]
  IC50: 0.14 µM
[5]
  IC50: 23 µM
Acetylcholinesterase [6]
  IC50: 8.81 µM

## Cc1ccc(NCCC[C@@H]2CCCN3CCCC[C@H]23)c2c(=O)c3ccccc3sc12
[1]
  IC50: 4.3 µM
[43]
  inhibition: 26%

## Cc1ccc(NCC[C@@H]2CCCN3CCCC[C@H]23)c2c(=O)c3cc(O)ccc3sc12
[1]
  IC50: 2.4 µM
Cholinesterase [2]
  IC50: 0.16 µM
Cholinesterase [3]
  IC50: 0.9 µM
Acetylcholinesterase [4]
  IC50: 3.2 µM
[5]
  IC50: 8.9 µM
Acetylcholinesterase [6]
  IC50: 4.26 µM
